The target in assay [1] is T1, Phosphatidylinositol 4-kinase, PI4K (Homo sapiens) (UniProt Q9BTU6+Q8TCG2+Q9UBF8+P42356). The assay can be described thus: Rate of phosphorylation was determined with that of mammalian PI using human erythrocyte PI 4-kinase at 200 uM substrate. The assay is classed as functional. In outline: (§1)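 Enzyme was extracted with Triton X-100 from human erythrocyte membranes and purified about 90-fold. Substrate at 200 μM final was tested in mixed micelles with 0.3% Triton X-100, 100 μM [γ-32P]ATP, 15 mM MgCl2, 1 mM EGTA, 1 mM DTT, 0.1 M NaCl and 50 mM HEPES pH 7.4 at 30 °C. Reactions were stopped with acidified CHCl3/MeOH, and organic-phase 32P was counted. Rates were expressed relative to mammalian PI, triplicate, mean ± SE.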

Assay [2] addresses T1, Phosphatidylinositol 4-kinase, PI4K (Homo sapiens). As to the kind of experiment: Percent relative rate of phosphorylation was determined using human erythrocyte PI 4-kinase. The assay is classed as functional. An outline of the steps: as §1

Each structure is given as a SMILES string.

T1 sequence (P42356 whole entry, looked up): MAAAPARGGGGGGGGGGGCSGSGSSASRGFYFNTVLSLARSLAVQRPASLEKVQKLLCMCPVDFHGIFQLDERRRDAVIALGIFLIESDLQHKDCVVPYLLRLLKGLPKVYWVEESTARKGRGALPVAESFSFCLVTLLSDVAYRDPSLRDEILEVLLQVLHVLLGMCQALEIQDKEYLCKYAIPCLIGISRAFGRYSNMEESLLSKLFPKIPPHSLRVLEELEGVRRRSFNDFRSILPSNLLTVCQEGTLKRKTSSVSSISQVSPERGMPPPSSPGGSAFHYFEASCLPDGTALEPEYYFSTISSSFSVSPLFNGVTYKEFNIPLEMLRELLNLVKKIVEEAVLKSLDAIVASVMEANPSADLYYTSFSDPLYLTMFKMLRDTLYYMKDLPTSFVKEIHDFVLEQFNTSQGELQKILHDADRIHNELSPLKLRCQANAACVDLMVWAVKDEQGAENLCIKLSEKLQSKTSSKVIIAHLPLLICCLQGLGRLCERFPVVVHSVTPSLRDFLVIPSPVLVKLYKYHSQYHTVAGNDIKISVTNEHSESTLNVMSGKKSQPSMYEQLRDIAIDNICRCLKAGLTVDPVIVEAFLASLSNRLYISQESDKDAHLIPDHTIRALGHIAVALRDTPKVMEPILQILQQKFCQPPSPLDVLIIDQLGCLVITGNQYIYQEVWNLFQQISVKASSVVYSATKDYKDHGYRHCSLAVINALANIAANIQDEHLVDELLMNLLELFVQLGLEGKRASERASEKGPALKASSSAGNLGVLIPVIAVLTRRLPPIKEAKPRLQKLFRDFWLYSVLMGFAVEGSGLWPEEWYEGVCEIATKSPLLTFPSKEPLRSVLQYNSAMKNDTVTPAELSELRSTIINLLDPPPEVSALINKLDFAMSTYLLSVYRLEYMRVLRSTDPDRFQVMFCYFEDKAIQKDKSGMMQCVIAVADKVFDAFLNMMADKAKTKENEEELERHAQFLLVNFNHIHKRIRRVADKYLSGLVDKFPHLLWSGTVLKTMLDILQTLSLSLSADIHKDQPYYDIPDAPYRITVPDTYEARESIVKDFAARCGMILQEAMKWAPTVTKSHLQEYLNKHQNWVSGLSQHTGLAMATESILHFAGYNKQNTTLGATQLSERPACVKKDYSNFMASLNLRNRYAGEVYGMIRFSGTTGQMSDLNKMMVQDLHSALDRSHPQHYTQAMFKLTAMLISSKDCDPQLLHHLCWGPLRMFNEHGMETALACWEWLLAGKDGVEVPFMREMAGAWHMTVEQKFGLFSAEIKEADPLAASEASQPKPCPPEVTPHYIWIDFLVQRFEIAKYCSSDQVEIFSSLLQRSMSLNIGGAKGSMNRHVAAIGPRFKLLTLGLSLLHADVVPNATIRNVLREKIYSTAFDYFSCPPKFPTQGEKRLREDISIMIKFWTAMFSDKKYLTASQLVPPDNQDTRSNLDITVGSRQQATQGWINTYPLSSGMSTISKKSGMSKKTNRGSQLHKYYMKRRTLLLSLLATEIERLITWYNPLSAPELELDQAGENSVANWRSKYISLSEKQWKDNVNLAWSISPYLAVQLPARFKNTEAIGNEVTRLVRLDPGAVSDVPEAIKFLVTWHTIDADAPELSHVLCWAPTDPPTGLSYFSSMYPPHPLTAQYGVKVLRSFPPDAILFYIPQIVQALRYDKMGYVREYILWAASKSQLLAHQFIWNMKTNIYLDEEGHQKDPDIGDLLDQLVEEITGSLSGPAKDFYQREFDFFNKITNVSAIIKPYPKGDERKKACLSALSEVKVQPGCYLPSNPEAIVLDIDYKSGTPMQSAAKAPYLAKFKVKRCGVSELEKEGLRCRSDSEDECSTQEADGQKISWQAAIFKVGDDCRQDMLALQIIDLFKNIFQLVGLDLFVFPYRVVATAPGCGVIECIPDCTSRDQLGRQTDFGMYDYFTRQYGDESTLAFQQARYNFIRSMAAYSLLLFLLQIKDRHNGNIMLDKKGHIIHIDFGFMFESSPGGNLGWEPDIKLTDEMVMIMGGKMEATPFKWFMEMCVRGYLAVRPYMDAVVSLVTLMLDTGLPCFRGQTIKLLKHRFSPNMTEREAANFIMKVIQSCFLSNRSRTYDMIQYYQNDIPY
T1 sequence (Q8TCG2 whole entry, looked up): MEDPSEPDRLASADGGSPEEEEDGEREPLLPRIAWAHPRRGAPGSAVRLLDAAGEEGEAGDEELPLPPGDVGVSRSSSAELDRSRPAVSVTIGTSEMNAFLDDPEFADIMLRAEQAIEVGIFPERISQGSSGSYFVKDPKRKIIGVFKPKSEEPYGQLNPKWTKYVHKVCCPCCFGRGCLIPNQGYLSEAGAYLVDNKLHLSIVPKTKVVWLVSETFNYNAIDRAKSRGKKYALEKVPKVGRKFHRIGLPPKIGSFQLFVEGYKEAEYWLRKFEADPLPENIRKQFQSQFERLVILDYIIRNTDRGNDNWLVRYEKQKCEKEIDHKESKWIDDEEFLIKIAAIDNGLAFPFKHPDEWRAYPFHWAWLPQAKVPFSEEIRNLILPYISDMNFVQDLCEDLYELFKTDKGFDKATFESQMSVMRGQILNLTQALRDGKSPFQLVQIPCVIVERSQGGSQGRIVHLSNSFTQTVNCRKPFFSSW
T1 sequence (Q9BTU6 whole entry, looked up): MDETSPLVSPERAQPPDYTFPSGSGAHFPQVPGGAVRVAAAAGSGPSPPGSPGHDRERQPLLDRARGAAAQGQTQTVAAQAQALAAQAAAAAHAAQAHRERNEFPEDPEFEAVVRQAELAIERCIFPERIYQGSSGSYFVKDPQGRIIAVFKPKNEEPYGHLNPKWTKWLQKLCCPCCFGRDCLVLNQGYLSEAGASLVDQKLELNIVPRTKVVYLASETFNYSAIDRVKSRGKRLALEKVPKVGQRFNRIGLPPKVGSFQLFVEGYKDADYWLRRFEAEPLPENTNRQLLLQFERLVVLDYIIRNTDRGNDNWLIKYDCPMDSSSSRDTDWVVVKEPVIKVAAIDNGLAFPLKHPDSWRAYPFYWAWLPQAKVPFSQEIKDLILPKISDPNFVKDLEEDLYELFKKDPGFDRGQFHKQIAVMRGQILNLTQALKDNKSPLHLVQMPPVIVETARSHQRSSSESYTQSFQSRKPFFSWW
T1 sequence (Q9UBF8 whole entry, looked up): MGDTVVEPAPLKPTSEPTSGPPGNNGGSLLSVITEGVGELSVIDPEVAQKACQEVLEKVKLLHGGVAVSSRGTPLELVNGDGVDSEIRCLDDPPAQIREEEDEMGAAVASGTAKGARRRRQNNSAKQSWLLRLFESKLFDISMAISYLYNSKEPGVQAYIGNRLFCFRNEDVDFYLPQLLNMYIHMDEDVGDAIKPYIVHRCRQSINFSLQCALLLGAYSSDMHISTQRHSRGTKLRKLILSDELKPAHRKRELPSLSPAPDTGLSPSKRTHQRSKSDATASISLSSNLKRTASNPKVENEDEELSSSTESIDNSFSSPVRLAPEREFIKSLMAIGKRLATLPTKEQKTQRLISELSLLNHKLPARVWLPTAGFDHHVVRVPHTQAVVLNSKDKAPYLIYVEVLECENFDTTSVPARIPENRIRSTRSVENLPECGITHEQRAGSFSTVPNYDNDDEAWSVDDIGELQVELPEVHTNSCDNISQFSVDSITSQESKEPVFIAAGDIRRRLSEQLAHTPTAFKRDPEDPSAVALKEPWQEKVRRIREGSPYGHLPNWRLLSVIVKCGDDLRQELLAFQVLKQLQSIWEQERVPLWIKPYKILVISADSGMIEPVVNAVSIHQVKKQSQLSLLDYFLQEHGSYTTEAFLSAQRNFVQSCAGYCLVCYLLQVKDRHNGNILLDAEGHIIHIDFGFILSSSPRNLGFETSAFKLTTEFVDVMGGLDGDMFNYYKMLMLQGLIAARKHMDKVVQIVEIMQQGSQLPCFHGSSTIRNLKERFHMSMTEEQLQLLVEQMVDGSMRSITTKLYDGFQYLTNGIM

In assay [1], `CCCCC/C=C/C/C=C/C/C=C/C/C=C/CCCC(=O)OC(COC(=O)CCCCCCCCCCCCCCCCC)COP(=O)(O)OC1C(O)C(O)C(O)C(O)C1O` (stereo not given) displayed a Rate of formation of 23.5 pmol/min. Also, the Relative rate in assay [2] is 100%.
In the same order, the values of `CCCCCCCCCCCCCCCC(=O)OCC(COP(=O)(O)OC1C(O)C(O)C(O)C(O)C1O)OC(=O)CCCCCCCCCCCCCCC` (stereo in doubt; 10d) are 0.76 pmol/min and 3.2%.
In the same order, the values of `CCCCCCCCCCCCCCCC(=O)OCC(COP(=O)(O)OC1C(O)C(O)C(O)C(O)C1O)OC(=O)CCCCCCCCCCCCCCC` (stereo in doubt; 10a) are 24.9 pmol/min and 106%.
The compound `CCCCCCCCCCCCCCCC(=O)OCC(COP(=O)(O)OC1C(O)C(O)C(O)C(O)C1O)OC(=O)CCCCCCCCCCCCCCC` (stereo in doubt; 10c) showed a Rate of formation in assay [1] of 1.01 pmol/min. Further, the Relative rate in assay [2] is 4.3%.
The like results for `CCCCCCCCCCCCCCCC(=O)OCC(COP(=O)(O)OC1C(O)C(O)C(O)C(O)C1O)OC(=O)CCCCCCCCCCCCCCC` (stereo in doubt; 10b) were, in that order, 23.5 pmol/min and 100%.

Values taken from ChEMBL document CHEMBL1124820, “Total synthesis of the four stereoisomers of dihexadecanoyl phosphatidylinositol and the substrate stereospecificity of human erythrocyte membrane phosphatidylinositol 4-kinase” (J Med Chem, 1990).
